Active and inactive are the calls of the source. The calls are words filed in the database; no cut-off is given here.

For the first series, the target named is T1, Caspase-3 (Homo sapiens) (UniProt P42574).
T1 sequence (whole entry): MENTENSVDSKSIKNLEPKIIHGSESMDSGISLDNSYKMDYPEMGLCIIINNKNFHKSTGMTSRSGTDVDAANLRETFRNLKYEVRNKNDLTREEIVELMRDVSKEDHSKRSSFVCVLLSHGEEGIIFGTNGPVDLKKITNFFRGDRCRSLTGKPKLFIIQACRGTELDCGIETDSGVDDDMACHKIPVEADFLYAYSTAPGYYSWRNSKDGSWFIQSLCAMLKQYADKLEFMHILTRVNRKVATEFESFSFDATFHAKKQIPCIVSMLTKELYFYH
The series can be described thus: Inhibition of human recombinant caspase-3 assessed as fluorescent 7-amido-4-methylcoumarin release using Ac-DEVD-AMC as peptide substrate at <200 uM by fluorometric assay.
Conditions: not given
In short, it runs like this:
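Recombinant human caspase-3 (stock 10 U/ml in assay buffer) mixed with inhibitor at various concentrations. Reaction started with AMC substrate at 200 (final). Buffer was 20 mM HEPES, 2 mM EDTA, 0.1% CHAPS, 5 mM DTT, pH 7.4. AMC release followed continuously at 37 °C by fluorescence, excitation 360 nm and emission 460 nm. IC50 determined.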
On to `CC(C)[C@H](NC(=O)OCC1c2ccccc2-c2ccccc21)C(=O)N[C@H](C(=O)N[C@H](/C=C/S(C)(=O)=O)CC(=O)O)C(C)C`, for which the inhibition entry was “inactive”.

Turning to `C[C@H](NC(=O)OCc1ccccc1)C(=O)N[C@H](/C=C/S(C)(=O)=O)CC(=O)O`, the inhibition result is “inactive”.

Turning to `C[C@H](NC(=O)OCC1c2ccccc2-c2ccccc21)C(=O)N[C@H](/C=C/S(C)(=O)=O)CC(=O)O`, the inhibition entry is “inactive”.

Regarding `CC[C@H](C)[C@H](NC(=O)OCC1c2ccccc2-c2ccccc21)C(=O)N[C@H](/C=C/S(=O)(=O)c1ccccc1)CC(=O)O`, the inhibition entry is “inactive”.

Consider `CC[C@H](C)[C@H](NC(=O)OCC1c2ccccc2-c2ccccc21)C(=O)N[C@H](/C=C/S(C)(=O)=O)CC(=O)O`, for which the inhibition entry was “inactive”.

As for `CC(C)[C@H](NC(=O)OCC1c2ccccc2-c2ccccc21)C(=O)N[C@H](C(=O)N[C@H](/C=C/S(=O)(=O)c1ccccc1)CC(=O)O)C(C)C`, the inhibition entry is “inactive”.

As for `C[C@H](NC(=O)OCC1c2ccccc2-c2ccccc21)C(=O)N[C@H](/C=C/S(=O)(=O)c1ccccc1)CC(=O)O`, the inhibition entry is “inactive”.

`C[C@H](NC(=O)OCc1ccccc1)C(=O)N[C@H](/C=C/S(=O)(=O)c1ccccc1)CC(=O)O`: the inhibition result was “inactive”.

In a further series the test system is Saccharomyces cerevisiae. In words: Growth stimulation in Saccharomyces cerevisiae CG379 transformed with empty vector at 5 to 100 uM after 2 days. It counts as organism-based. The note with it: in vivo, 48 h.
On to `CC(C)[C@H](NC(=O)OCc1ccccc1)C(=O)N[C@H](/C=C/S(C)(=O)=O)CC(=O)O`, for which the Activity is reported as -1%.

Turning to `CC(C)[C@H](NC(=O)OCC1c2ccccc2-c2ccccc21)C(=O)N[C@H](/C=C/S(=O)(=O)c1ccccc1)CC(=O)O`, the Activity amounted to 1.3%.

With `CC[C@H](C)[C@H](NC(=O)OCc1ccccc1)C(=O)N[C@H](/C=C/S(=O)(=O)c1ccccc1)CC(=O)O`, the Activity is given as 1.9%.

Consider `CC(C)[C@H](NC(=O)OCC1c2ccccc2-c2ccccc21)C(=O)N[C@H](/C=C/S(C)(=O)=O)CC(=O)O`, for which the Activity is reported as -7%.

Take `O=C(O)C[C@@H](/C=C/S(=O)(=O)c1ccccc1)NC(=O)OCC1c2ccccc2-c2ccccc21`: the Activity is 2.8%.

As for `CC[C@H](C)[C@H](NC(=O)OCc1ccccc1)C(=O)N[C@H](/C=C/S(C)(=O)=O)CC(=O)O`, the Activity was -3.3%.

For the molecule `CS(=O)(=O)/C=C/[C@H](CC(=O)O)NC(=O)OCC1c2ccccc2-c2ccccc21`, the Activity amounted to 1.7%.

Another series relates to Saccharomyces cerevisiae. The series can be described thus: Growth stimulation in Saccharomyces cerevisiae CG379 transformed with empty vector at 5 to 50 uM after 2 days. In kind it is organism-based. The note with it: in vivo, 48 h.
Consider `CC(=O)N[C@@H](CC(=O)O)C(=O)N[C@@H](CCC(=O)O)C(=O)N[C@H](C(=O)N[C@@H](CC(=O)O)C(=O)CCl)C(C)C`, for which the Activity worked out at 1.7%.

Values taken from ChEMBL document CHEMBL1782044, “Aspartic vinyl sulfones: inhibitors of a caspase-3-dependent pathway” (Eur J Med Chem, 2011).
